Test results: PMC12325899 (Scientific Reports, 2025)
Each block holds one molecule with its values, some of them ahead of it.

Columns and labels:
BCRP [1] = details: cited from earlier work
BCRP [2] = target: T1, BCRP (Rattus norvegicus, UniProt Q80W57); assay: In vivo pharmacokinetic interaction with the BCRP substrate sulfasalazine; parameters: species or system Sprague-Dawley (SD) rats; details: rats; for half-life: male, Sprague-Dawley, rat, plasma, po, 2 mg/kg, t1/2 of sulfasalazine; for increase of sulfasalazine AUClast versus sulfasalazine alone / increase of sulfasalazine Cmax versus sulfasalazine alone: flavonol 5 mg/kg co-administered with sulfasalazine 2 mg/kg oral
T1 sequence (Q80W57 1-657): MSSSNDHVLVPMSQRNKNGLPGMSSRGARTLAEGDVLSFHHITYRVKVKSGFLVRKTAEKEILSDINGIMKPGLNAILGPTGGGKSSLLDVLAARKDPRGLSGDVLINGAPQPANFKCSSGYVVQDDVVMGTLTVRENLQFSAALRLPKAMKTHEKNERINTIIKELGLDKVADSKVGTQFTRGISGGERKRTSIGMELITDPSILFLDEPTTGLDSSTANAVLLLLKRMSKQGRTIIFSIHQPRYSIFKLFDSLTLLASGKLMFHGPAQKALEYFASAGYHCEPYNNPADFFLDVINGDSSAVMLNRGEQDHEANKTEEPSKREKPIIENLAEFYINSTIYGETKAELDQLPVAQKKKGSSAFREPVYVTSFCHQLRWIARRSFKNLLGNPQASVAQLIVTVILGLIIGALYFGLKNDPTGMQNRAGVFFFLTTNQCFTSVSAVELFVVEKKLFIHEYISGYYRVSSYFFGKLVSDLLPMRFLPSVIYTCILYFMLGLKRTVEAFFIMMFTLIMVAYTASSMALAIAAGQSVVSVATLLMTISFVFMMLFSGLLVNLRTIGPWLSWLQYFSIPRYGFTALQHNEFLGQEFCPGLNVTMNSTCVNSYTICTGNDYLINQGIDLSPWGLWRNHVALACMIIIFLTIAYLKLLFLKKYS
Summary of the method: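 Male SD rats (8 weeks, 250–270 g), acclimatized 1 week and fasted overnight with water, n = 5/group. Oral sulfasalazine 2 mg/kg alone or co-administered with test flavonol 5 mg/kg. Plasma was separated at 4 °C and sulfasalazine measured by LC-MS/MS after methanol precipitation with IS. Noncompartmental analysis: AUClast by trapezoidal rule, Cmax observed. Groups were compared with Student's t-test; mean ± SD.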

BCRP [3] = details: amentoflavone 30 mg/kg co-administered with mitoxantrone, rats; cited from earlier work
BCRP [4] = details: read-out: IC50 for BCRP inhibition; cited from earlier work
BCRP [5] = target: T2, BCRP (Homo sapiens, UniProt Q9UNQ0); assay: BCRP inhibition, prazosin accumulation assay in MDCKII-BCRP cells; details: for IC50: IC50 on BCRP activity, prazosin 5 µM, 20 min, MDCKII-BCRP; for inhibition at 20 min, 2 µM: human, pH 7.4
T2 sequence (Q9UNQ0 1-655): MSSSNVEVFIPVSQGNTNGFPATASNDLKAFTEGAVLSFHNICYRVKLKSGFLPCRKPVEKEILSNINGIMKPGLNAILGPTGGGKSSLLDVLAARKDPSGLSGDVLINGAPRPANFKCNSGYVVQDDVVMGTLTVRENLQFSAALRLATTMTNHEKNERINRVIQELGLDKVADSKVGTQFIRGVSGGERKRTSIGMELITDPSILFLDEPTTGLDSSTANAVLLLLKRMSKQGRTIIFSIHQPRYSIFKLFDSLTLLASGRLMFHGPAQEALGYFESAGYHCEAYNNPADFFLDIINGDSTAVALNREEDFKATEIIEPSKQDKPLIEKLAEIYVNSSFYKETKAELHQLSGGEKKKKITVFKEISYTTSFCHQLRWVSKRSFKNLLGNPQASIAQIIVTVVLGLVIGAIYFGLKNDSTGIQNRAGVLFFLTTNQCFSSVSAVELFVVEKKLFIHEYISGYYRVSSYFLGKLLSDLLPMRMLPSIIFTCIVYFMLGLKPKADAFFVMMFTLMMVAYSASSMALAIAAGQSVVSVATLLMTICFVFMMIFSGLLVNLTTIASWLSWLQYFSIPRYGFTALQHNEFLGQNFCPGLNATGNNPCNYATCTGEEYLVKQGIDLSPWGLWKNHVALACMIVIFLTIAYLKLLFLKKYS

MDCKII-BCRP cells = assay: Reversal of BCRP-mediated resistance to SN-38; format: cell-based, canine; details: flavonol 5 µM; CC50 in MDCKII-BCRP comparable to mock cells
[6] = Plasma pharmacokinetics of the flavonols after oral co-administration; format: in vivo, Sprague-Dawley (SD) rats; details: male, Sprague-Dawley, rat, 5 mg/kg
Summary of the method: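 Fasted male SD rats (8 weeks, 250–270 g; n = 5) were dosed orally with test flavonol 5 mg/kg together with sulfasalazine 2 mg/kg. Flavonol in plasma was quantified by LC-MS/MS: methanol/IS protein precipitation, C18 gradient of ammonium formate and formic acid–acetonitrile. Noncompartmental parameters: AUClast by trapezoidal rule, AUCinf by extrapolation, Cmax/Tmax observed, t1/2 from terminal slope; mean ± SD.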

BCRP [7] = details: cited from earlier work; remark: listed apart in the source

Structure (SMILES): COc1cc(Nc2ncc(F)c(Nc3ccc4c(n3)N(COP(=O)(O)O)C(=O)C(C)(C)O4)n2)cc(OC)c1OC [Fostamatinib]
increase of the plasma concentration of rosuvastatin (BCRP [1]): approximately two-fold

Structure (SMILES): O=c1cc(-c2ccc(O)c(-c3c(O)cc(O)c4c(=O)cc(-c5ccc(O)cc5)oc34)c2)oc2cc(O)cc(O)c12 [amentoflavone]
increase of the AUC of mitoxantrone (BCRP [3]): 1.23 fold
IC50 (BCRP [4]): ~4 µM

Structure (SMILES): O=c1c(O)c(-c2cccc(O)c2)oc2cc(O)ccc12 [compound 8, 3,7,3’-Trihydroxyflavone]
IC50 (BCRP [5]): < 5 µM
reversal of BCRP-mediated resistance to SN-38 (MDCKII-BCRP cells): almost completely reversed BCRP-mediated resistance to SN-38

Structure (SMILES): COc1ccc(-c2oc3cc(O)cc(O)c3c(=O)c2OC)cc1O [compound 48, 5,7,3’-Trihydroxy-3,4’-dimethoxyflavone]
IC50 (BCRP [5]): < 5 µM

Structure (SMILES): COc1ccc(-c2oc3cc(OC)c(O)c(OC)c3c(=O)c2OC)cc1O [compound 52, 6,3’-Dihydroxy-3,5,7,4’-tetramethoxyflavone]
IC50 (BCRP [5]): < 5 µM

Structure (SMILES): COc1cc(-c2oc3cc(O)cc(O)c3c(=O)c2O)ccc1O [compound no. 29, 3,5,7,4’-Tetrahydroxy-3’-methoxyflavone]
inhibition at 20 min, 2 µM (BCRP [5]): 45.5%

Structure (SMILES): COc1ccc2c(=O)c(OC)c(-c3ccc(O)c(OC)c3)oc2c1 [compound no. 43, 4’-Hydroxy-3,7,3’-trimethoxyflavone]
IC50 (BCRP [5]): < 5 µM
inhibition at 20 min, 2 µM (BCRP [5]): 45.2%
reversal of BCRP-mediated resistance to SN-38 (MDCKII-BCRP cells): almost completely reversed BCRP-mediated resistance to SN-38

Structure (SMILES): O=c1[nH]c(=O)c2c[nH]nc2[nH]1 [oxypurinol]
prolongation of half-life (BCRP [7]; individuals homozygous for the p.Q141K variant): 1.8 fold

Structure (SMILES): CC(C)c1nc(N(C)S(C)(=O)=O)nc(-c2ccc(F)cc2)c1/C=C/[C@@H](O)C[C@@H](O)CC(=O)O [rosuvastatin, reference compound]
increase in maximum plasma concentration (BCRP [7]; 421CA or 421AA genotypes versus 421CC wild-type homozygous genotype): 1.9 fold

Continued, in another order:

half-life (BCRP [2]; sulfasalazine 2 mg/kg oral + 3,4’-dimethoxyflavone 5 mg/kg): 1.76 ± 0.29 h
half-life (BCRP [2]; sulfasalazine 2 mg/kg oral + 3,6,3’,4’-tetramethoxyflavone 5 mg/kg): 2.34 ± 1.23 h
Structure (SMILES): O=C(O)c1cc(/N=N/c2ccc(S(=O)(=O)Nc3ccccn3)cc2)ccc1O [Sulfasalazine, sulfasalazine, reference compound]

IC50 (BCRP [5]): > 10 µM
Structure (SMILES): O=c1c(O)c(-c2ccc(O)cc2O)oc2cc(O)cc(O)c12 [compound 31, 3,5,7,2’,4’-Pentahydroxyflavone]

IC50 (BCRP [5]): < 5 µM
Structure (SMILES): Cc1c(O)cc(O)c2c(=O)c(O)c(-c3ccc(O)c(O)c3)oc12 [compound 32, 3,5,7,3’,4’-Pentahydroxy-8-methylflavone]

IC50 (BCRP [5]): > 10 µM
Structure (SMILES): COc1ccc2oc(-c3cccc(OC)c3OC)c(OC)c(=O)c2c1 [compound 47, 3,6,2’,3’-Tetramethoxyflavone]

IC50 (BCRP [5]): < 5 µM
Structure (SMILES): COc1cc(O)c2c(=O)c(OC)c(-c3ccc(OC)c(OC)c3)oc2c1 [compound 50, 5-Hydroxy-3,7,3’,4’-tetramethoxyflavone]
reversal of BCRP-mediated resistance to SN-38 (MDCKII-BCRP cells): almost completely reversed BCRP-mediated resistance to SN-38

IC50 (BCRP [5]): < 5 µM
Structure (SMILES): COc1ccc(-c2oc3cc(OC)c(OC)c(OC)c3c(=O)c2OC)cc1 [compound 53, 3,5,6,7,4’-Pentamethoxyflavone]

IC50 (BCRP [5]): < 5 µM
Structure (SMILES): O=c1c(O)c(-c2ccccc2)oc2cc(O)ccc12 [compound no. 7, 3,7-Dihydroxyflavone]

IC50 (BCRP [5]): < 5 µM
inhibition at 20 min, 2 µM (BCRP [5]): 45.9%
Structure (SMILES): O=c1c(O)c(-c2ccc(O)c(O)c2)oc2cc(O)cc(O)c12 [compound no. 27, 3,5,7,3’,4’-Pentahydroxyflavone]

AUC(0-t) [6]: 12.4 ± 5 ng·h/mL
Cmax [6]: 13.5 ± 8.8 ng/mL
half-life [6]: 0.54 ± 0.15 h
increase of sulfasalazine AUClast versus sulfasalazine alone (BCRP [2]): 1.79 fold
increase of sulfasalazine Cmax versus sulfasalazine alone (BCRP [2]): approximately 1.83 fold
Structure (SMILES): COc1ccc(-c2oc3ccccc3c(=O)c2OC)cc1 [compound no. 37, 3,4’-Dimethoxyflavone]

IC50 (BCRP [5]): < 5 µM
inhibition at 20 min, 2 µM (BCRP [5]): 49.9%
AUC(0-t) [6]: 22.3 ± 1.6 ng·h/mL
Cmax [6]: 13.3 ± 0.6 ng/mL
half-life [6]: 2.24 ± 0.17 h
increase of sulfasalazine AUClast versus sulfasalazine alone (BCRP [2]): 1.74 fold
increase of sulfasalazine Cmax versus sulfasalazine alone (BCRP [2]): 2.02 fold
Structure (SMILES): COc1ccc2oc(-c3ccc(OC)c(OC)c3)c(OC)c(=O)c2c1 [compound no. 46, 3,6,3’,4’-Tetramethoxyflavone]
reversal of BCRP-mediated resistance to SN-38 (MDCKII-BCRP cells): almost completely reversed BCRP-mediated resistance to SN-38

IC50 (BCRP [5]): < 5 µM
inhibition at 20 min, 2 µM (BCRP [5]): 52%
Structure (SMILES): COc1ccc(-c2oc3cc(OC)c(OC)c(OC)c3c(=O)c2OC)cc1OC [compound no. 54, 3,5,6,7,3’,4’-Hexamethoxyflavone]
